Active and inactive are the calls of the source. The calls are words filed in the database; no cut-off is given here.
Tests used:
[1] = target: Bcr/Abl fusion protein (Homo sapiens, UniProt P00519, T315I); assay: Inhibition of wild type Bcr-Abl T315I mutant (unknown origin) incubated for 1 hr in presence of ATP by ADP-Glo kinase assay; assay type: protein assay
[2] = target: Bcr/Abl fusion protein (Homo sapiens, UniProt P00519); assay: Inhibition of wild type Bcr-Abl (unknown origin) incubated for 1 hr in presence of ATP by ADP-Glo kinase assay; assay type: protein assay
[3] = test system: K562; assay: Antiproliferative activity against human K562 cells assessed as inhibition of cell proliferation incubated for 48 hrs by MTT assay; assay type: functional, cell-based; settings: K562, 48 h
Procedure, shortened: (§1)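 MTT growth assay. K562 and K562R (T315I) cells grown in RPMI 1640 with 10% FBS. Hek293 and EA.hy926 cells grown in DMEM with 10% FBS. About 2.5 × 10^3 exponential-phase cells per well, preincubated 12 h at 37 °C in 5% CO2. Serially diluted compounds added for 48 h, then MTT at 0.5 mg/mL final for 4 h. Formazan dissolved in DMSO, A490 read, IC50 calculated from inhibition ratios.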

[4] = test system: HEK293; assay: Cytotoxicity against human HEK293 cells assessed as cell growth inhibition incubated for 48 hrs by MTT assay; assay type: cell-based; settings: hek293, 48 h; procedure, shortened: as §1
[5] = test system: K562; assay: Induction of apoptosis in human K562 cells assessed as necrotic cells at 10 uM after 48 hrs by annexinV/FITC-propidium iodide staining based flow cytometry (reference value: 0.23 %); assay type: functional
[6] = test system: K562; assay: Induction of apoptosis in human K562 cells assessed as late apoptotic cells at 10 uM after 48 hrs by annexinV/FITC-propidium iodide staining based flow cytometry (reference value: 12.60 %); assay type: functional
[7] = test system: K562; assay: Induction of apoptosis in human K562 cells assessed as late apoptotic cells at 20 uM after 48 hrs by annexinV/FITC-propidium iodide staining based flow cytometry (reference value: 12.60 %); assay type: functional
[8] = target: T1, Bcr/Abl fusion protein (Homo sapiens) (UniProt P00519+P11274); assay: Inhibition of Bcr-Abl in human K562 cells assessed as decrease in tyrosine phosphorylation measured after 48 hrs by Western blot analysis; assay type: cell-based; settings: dose 1-15 µM
Procedure, shortened: (§2)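 Western blot. K562 cells treated 48 h with DMSO vehicle or compound at 1, 5, 10 or 15 µM. Lysates were normalized by BCA and equal protein run on SDS-PAGE, then transferred to PVDF and blocked in 5% milk/TBS-0.1% Tween-20. Probed overnight at 4 °C with p-Bcr-Abl and GAPDH antibodies, then with HRP secondaries for 2 h at room temperature. Read-out was p-Bcr-Abl/GAPDH ratio.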

[9] = test system: K-562R; assay: Antiproliferative activity against T315I mutant expressing human K-562R cells assessed as inhibition of cell proliferation incubated for 48 hrs by MTT assay; assay type: functional, cell-based; procedure, shortened: as §1
[10] = test system: K562; assay: Induction of apoptosis in human K562 cells assessed as viable cells at 1 uM after 48 hrs by annexinV/FITC-propidium iodide staining based flow cytometry (reference value: 84.19 %); assay type: functional; settings: read-out: Activity
[11] = test system: K562; assay: Induction of apoptosis in human K562 cells assessed as viable cells at 20 uM after 48 hrs by annexinV/FITC-propidium iodide staining based flow cytometry (reference value: 84.19 %); assay type: functional; settings: read-out: Activity
[12] = test system: K562; assay: Induction of apoptosis in human K562 cells assessed as early apoptotic cells at 20 uM after 48 hrs by annexinV/FITC-propidium iodide staining based flow cytometry (reference value: 2.98 %); assay type: functional
[13] = test system: K562; assay: Induction of apoptosis in human K562 cells assessed as early apoptotic cells at 1 uM after 48 hrs by annexinV/FITC-propidium iodide staining based flow cytometry (reference value: 2.98 %); assay type: functional
[14] = test system: K562; assay: Induction of apoptosis in human K562 cells assessed as viable cells at 10 uM after 48 hrs by annexinV/FITC-propidium iodide staining based flow cytometry (reference value: 84.19 %); assay type: functional; settings: read-out: Activity
[15] = test system: K562; assay: Induction of apoptosis in human K562 cells assessed as necrotic cells at 20 uM after 48 hrs by annexinV/FITC-propidium iodide staining based flow cytometry (reference value: 0.23 %); assay type: functional
[16] = test system: K562; assay: Induction of apoptosis in human K562 cells assessed as late apoptotic cells at 1 uM after 48 hrs by annexinV/FITC-propidium iodide staining based flow cytometry (reference value: 12.60 %); assay type: functional
[17] = target: T1, Bcr/Abl fusion protein (Homo sapiens); assay: Inhibition of Bcr-Abl phosphorylation in human K562 cells at 10 uM measured after 48 hrs by Western blot analysis; assay type: cell-based; procedure, shortened: as §2
[18] = test system: EA.hy 926; assay: Cytotoxicity against human EA.hy926 cells assessed as cell growth inhibition incubated for 48 hrs by MTT assay; assay type: cell-based; settings: ea.hy 926, 48 h; procedure, shortened: as §1
[19] = test system: K562; assay: Induction of apoptosis in human K562 cells assessed as necrotic cells at 1 uM after 48 hrs by annexinV/FITC-propidium iodide staining based flow cytometry (reference value: 0.23 %); assay type: functional
[20] = test system: K562; assay: Induction of apoptosis in human K562 cells assessed as early apoptotic cells at 10 uM after 48 hrs by annexinV/FITC-propidium iodide staining based flow cytometry (reference value: 2.98 %); assay type: functional

Row | SMILES | IC50 [1] | IC50 [2] | IC50 [3] | further results
1 | CC(=O)Nc1ccc(-c2ccc(C(=O)N[C@@H](C)C(=O)Nc3ccc(Cl)c(C(F)(F)F)c3)cc2)cn1 | 22.4 µM | 0.2 µM | 107 µM | 
2 | C[C@H](NC(=O)c1ccc(-c2cncc(C(=O)NCCN(C)C)c2)cc1)C(=O)Nc1ccc(Cl)c(C(F)(F)F)c1 | 2.28 µM | 6.62 µM | 4.65 µM | 
3 | CS(=O)(=O)Nc1ccc(-c2cccc(C(=O)N[C@H]3CN[C@@H](C(=O)Nc4ccc(Cl)c(C(F)(F)F)c4)C3)c2)cn1 | 16.2 µM | 6.48 µM | 24.6 µM | 
4 | Nc1ccc(-c2cccc(C(=O)N[C@H]3CN[C@@H](C(=O)Nc4ccc(Cl)c(C(F)(F)F)c4)C3)c2)cn1 | 103 µM | 12 µM | 20 µM | 
5 | C[C@H](NC(=O)c1cccc(-c2cncc(C(=O)NCCN(C)C)c2)c1)C(=O)Nc1ccc(Cl)c(C(F)(F)F)c1 | 2.41 µM | 0.64 µM | 7.92 µM | 
6 | O=C(NC1CC1)c1cncc(-c2cccc(C(=O)N[C@H]3CN[C@@H](C(=O)Nc4ccc(Cl)c(C(F)(F)F)c4)C3)c2)c1 | 26.6 µM | 16 µM | 27.3 µM | 
7 | C[C@H](NC(=O)c1ccc(-c2ccc(NC(=O)C(C)(C)C)nc2)cc1)C(=O)Nc1ccc(Cl)c(C(F)(F)F)c1 | 0.53 µM | 0.041 µM | 7.45 µM | Activity [4]: Non-Toxic; Activity [5]: 4.57%; Activity [6]: 48.96%; Activity [7]: 50.94%; inhibition [8]: Dose-dependent effect; IC50 [9]: 9.1 µM; viability at 1 µM [10]: 74.5%; viability at 20 µM [11]: 35.9%; Activity [12]: 11.48%; Activity [13]: 3.39%; viability at 10 µM [14]: 36.5%; Activity [15]: 1.65%; Activity [16]: 21.11%; inhibition [17]: Active; Activity [18]: Non-Toxic; Activity [19]: 0.98%; Activity [20]: 10.03%
8 | CN(C)CCNC(=O)c1cncc(-c2ccc(C(=O)N[C@H]3CN[C@@H](C(=O)Nc4ccc(Cl)c(C(F)(F)F)c4)C3)cc2)c1 | 22.1 µM | 4.23 µM | 4.56 µM | 
9 | C[C@H](NC(=O)c1cccc(-c2ccc(NS(C)(=O)=O)nc2)c1)C(=O)Nc1ccc(Cl)c(C(F)(F)F)c1 | 129 µM | 3.34 µM | 4.66 µM | 
10 | CCN(CC)C(=O)c1cncc(-c2cccc(C(=O)N[C@H]3CN[C@@H](C(=O)Nc4ccc(Cl)c(C(F)(F)F)c4)C3)c2)c1 | 42.7 µM | 3.75 µM | 24.9 µM | 
11 | C[C@H](NC(=O)c1cccc(-c2ccc(NC(=O)C(C)(C)C)nc2)c1)C(=O)Nc1ccc(Cl)c(C(F)(F)F)c1 | 244 µM | 4.48 µM | 18.4 µM | 
12 | Nc1ccc(-c2ccc(C(=O)N[C@H]3CN[C@@H](C(=O)Nc4ccc(Cl)c(C(F)(F)F)c4)C3)cc2)cn1 | 14.1 µM | 9.18 µM | 9.13 µM | 
13 | CN(C)CCNC(=O)c1cncc(-c2cccc(C(=O)N[C@H]3CN[C@@H](C(=O)Nc4ccc(Cl)c(C(F)(F)F)c4)C3)c2)c1 | 21.7 µM | 2.41 µM | 19.8 µM | 
14 | CC(=O)Nc1ccc(-c2cccc(C(=O)N[C@H]3CN[C@@H](C(=O)Nc4ccc(Cl)c(C(F)(F)F)c4)C3)c2)cn1 | 24.6 µM | 0.49 µM | 8.71 µM | 
15 | Cc1ccc(C(=O)Nc2ccc(CN3CCN(C)CC3)c(C(F)(F)F)c2)cc1C#Cc1cnc2cccnn12 [PONATINIB] |  |  |  | IC50 [9]: 0.093 µM
16 | C[C@H](NC(=O)c1ccc(-c2ccc(N)nc2)cc1)C(=O)Nc1ccc(Cl)c(C(F)(F)F)c1 | 7.51 µM | 0.77 µM | 5.95 µM | 
17 | O=C(NC1CC1)c1cncc(-c2ccc(C(=O)N[C@H]3CN[C@@H](C(=O)Nc4ccc(Cl)c(C(F)(F)F)c4)C3)cc2)c1 | 39 µM | 61.2 µM | 65.3 µM | 
18 | CC(=O)Nc1ccc(-c2cccc(C(=O)N[C@@H](C)C(=O)Nc3ccc(Cl)c(C(F)(F)F)c3)c2)cn1 | 38.6 µM | 0.6 µM | 42.8 µM | 
19 | CC(=O)Nc1ccc(-c2ccc(C(=O)N[C@H]3CN[C@@H](C(=O)Nc4ccc(Cl)c(C(F)(F)F)c4)C3)cc2)cn1 | 13 µM | 34.5 µM | 22.8 µM | 
20 | CC(C)(C)C(=O)Nc1ccc(-c2cccc(C(=O)N[C@H]3CN[C@@H](C(=O)Nc4ccc(Cl)c(C(F)(F)F)c4)C3)c2)cn1 | 147 µM | 4.63 µM | 28 µM | 
21 | CCN(CC)C(=O)c1cncc(-c2ccc(C(=O)N[C@H]3CN[C@@H](C(=O)Nc4ccc(Cl)c(C(F)(F)F)c4)C3)cc2)c1 | 50.5 µM | 7.4 µM | 55.5 µM | 
22 | C[C@H](NC(=O)c1ccc(-c2ccc(NS(C)(=O)=O)nc2)cc1)C(=O)Nc1ccc(Cl)c(C(F)(F)F)c1 | 9.95 µM | 3.77 µM | 7.24 µM | 
23 | CC(C)(C)C(=O)Nc1ccc(-c2ccc(C(=O)N[C@H]3CN[C@@H](C(=O)Nc4ccc(Cl)c(C(F)(F)F)c4)C3)cc2)cn1 | 50.3 µM | 2.64 µM | 11.6 µM | 
24 | CCN(CC)C(=O)c1cncc(-c2cccc(C(=O)N[C@@H](C)C(=O)Nc3ccc(Cl)c(C(F)(F)F)c3)c2)c1 | 86 µM | 0.29 µM | 29.9 µM | 
25 | C[C@H](NC(=O)c1ccc(-c2cncc(C(=O)NC3CC3)c2)cc1)C(=O)Nc1ccc(Cl)c(C(F)(F)F)c1 | 4.99 µM | 9.38 µM | 396 µM | 
26 | C[C@H](NC(=O)c1cccc(-c2ccc(N)nc2)c1)C(=O)Nc1ccc(Cl)c(C(F)(F)F)c1 | 86.8 µM | 4.4 µM | 8.09 µM | 
27 | CCN(CC)C(=O)c1cncc(-c2ccc(C(=O)N[C@@H](C)C(=O)Nc3ccc(Cl)c(C(F)(F)F)c3)cc2)c1 | 59.9 µM | 0.011 µM | 20.2 µM | 
28 | CS(=O)(=O)Nc1ccc(-c2ccc(C(=O)N[C@H]3CN[C@@H](C(=O)Nc4ccc(Cl)c(C(F)(F)F)c4)C3)cc2)cn1 | 36.9 µM | 0.15 µM | 45 µM | 
29 | C[C@H](NC(=O)c1cccc(-c2cncc(C(=O)NC3CC3)c2)c1)C(=O)Nc1ccc(Cl)c(C(F)(F)F)c1 | 7.83 µM | 1.46 µM | 15.1 µM | 

Source: ChEMBL document CHEMBL5055648, “Design, synthesis, and biological evaluation of novel Bcr-AblT315I inhibitors incorporating amino acids as flexible linker” (Bioorg Med Chem, 2021)
